UCH37 DUB inh – inhibitors of human UCH37 deubiquitinase, primary screen, biochemical, Ub-AMC cleavage, fluorescence. Ubiquitin carboxyl-terminal hydrolase isozyme L5 (Homo sapiens), Q9Y5K5. purified proteasome/UCH37. inhibition, % (no concentration beside the values). hit rate 0.33% among 330,000;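 active = mean inhibition over replicate wells above about 20%, limit read from the data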;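 note: 0% = compound-free wells with enzyme and 100% = wells lacking proteasome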
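Assay system: Proteasome-bound UCH37. Buffer or medium: pH 7.4 Tris-HCl (50 mM) with ovalbumin, ATP-MgCl2, DTT. Incubation: 30 min preincubation with enzyme, 25 min cleavage at room temperature. Measured by: fluorescence, ex 355 nm, em 460 nm. Read-out basis: percent inhibition. Control set: wells without proteasome as full block, compound-free enzyme plus substrate as uninhibited.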
CTSL1 counter – Fasciola hepatica cathepsin L1 inhibitors, primary screen, counter-screen for PFM18AAP inhibitor project, biochemical, QFRET, fluorogenic peptide substrate | recombinant F. hepatica cathepsin L1, Z-Leu-Arg-MCA fluorescence | inhibition, % at 5.96 µM | hit rate 0.49% among 300,000 | AID 1906, 2009;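 active = inhibition above the mean of all tested compounds plus 3 SD, set per screening campaign, cut at about 17% in these data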;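 note: 0% = plate median of test compound wells and 100% = 1 µM Z-Phe-Ala-diazomethylketone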
DAGLB inh – DAGLB lipase inhibitors, primary screen, biochemical, fluorescence, HTS; inhibition, % at 5.17 µM; Diacylglycerol lipase-beta (Homo sapiens), Q8NCG7; AID 504411, 2011; hit rate 0.059% among 340,000; HEK293T DAGLB membrane lysate, EnzChek fluorogenic substrate; in the data active = inhibition above about 34%;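 note: 0% = enzyme with vehicle and 100% = wells lacking enzyme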
Target sequence (Q8NCG7 whole entry, looked up): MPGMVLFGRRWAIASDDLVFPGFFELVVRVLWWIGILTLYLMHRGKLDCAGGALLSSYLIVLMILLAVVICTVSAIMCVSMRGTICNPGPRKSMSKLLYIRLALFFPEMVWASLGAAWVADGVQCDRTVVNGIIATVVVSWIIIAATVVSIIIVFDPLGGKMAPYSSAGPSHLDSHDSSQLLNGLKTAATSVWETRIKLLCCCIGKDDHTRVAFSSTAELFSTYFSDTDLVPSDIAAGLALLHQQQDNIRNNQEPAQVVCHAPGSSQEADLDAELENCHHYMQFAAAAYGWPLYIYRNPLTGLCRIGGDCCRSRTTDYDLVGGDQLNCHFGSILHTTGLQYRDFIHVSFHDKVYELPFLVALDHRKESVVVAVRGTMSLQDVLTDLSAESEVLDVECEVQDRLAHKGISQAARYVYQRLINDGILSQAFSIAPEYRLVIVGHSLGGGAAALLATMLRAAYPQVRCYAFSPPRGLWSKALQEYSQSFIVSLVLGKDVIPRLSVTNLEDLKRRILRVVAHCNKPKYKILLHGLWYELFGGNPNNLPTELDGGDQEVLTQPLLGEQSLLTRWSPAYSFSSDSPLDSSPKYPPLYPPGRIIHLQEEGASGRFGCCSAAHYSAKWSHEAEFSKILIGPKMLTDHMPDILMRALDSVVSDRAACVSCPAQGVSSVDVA
NRP1-CendR mod – modulators of CendR peptide binding to NRP-1, primary screen, biochemical, fluorescence polarization, uHTS; FAM-RPARPAR peptide binding to NRP-1; Neuropilin-1 (Homo sapiens), O14786; hit rate 0.85% among 360,000; inhibition, % at 25 µM; AID 602438, 2012;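 active = inhibition or corrected inhibition above about 18%, plus a signal ratio from 0.5 to 1.5, limit read from the data, passing the limit was not always enough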
MT1-MMP act inh – blockers of MT1-MMP proenzyme processing, primary screen, HT1080 RFP-PRO-GFP cells, GFP/RFP fluorescence; Matrix metalloproteinase-14 (Homo sapiens), P50281; GFP/RFP ratio fluorescence, overnight; percent of plate control window, DMSO zero; GFP/RFP ratio change, % at 20 µM; hit rate 0.061% among 360,000;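 active = GFP/RFP ratio change of at least 30% with cell ATP level not reduced by more than half and red fluorescence within 50% of control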
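Assay system: HT1080 cells carrying an RFP-PRO-GFP reporter | Dosing: Single dose of 20 µM compound, 1% DMSO final | Incubation: Cells overnight before dosing, compound overnight, 37 °C, 5% CO2 | Evaluation: GFP/RFP fluorescence ratio | Control set: DMSO and RFP-L50D-GFP cell wells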
Numbers without * were called inactive; nt = not tested or not shown. Sampled rows, rich in hits. Any-hit rate of the full collection: about 1.5%.

SMILES | UCH37 DUB inh | CTSL1 counter | DAGLB inh | NRP1-CendR mod | MT1-MMP act inh
COc1cc2c(c(OC)c1OC)-c1c(cc(OC)c(OC)c1OC)C[C@](C)(O)[C@@H](C)C2 | 1 | 1 | -1 | 39* | 1
Cn1nc(C(F)(F)F)c(-c2ccc(Br)cc2)c1NC(=O)c1ccco1 | 5 | 29* | -3 | 0 | 5
CCOc1cc(C=NNC(=O)Cn2nc([N+](=O)[O-])cc2C)ccc1OCc1ccc(F)cc1 | 4 | nt | nt | nt | nt
CN(Cc1ccccc1)c1nc(N)c([N+](=O)[O-])c(NCc2ccccc2)n1 | 9 | 2 | -5 | 22* | -6
O=C(Cc1ccccc1)NN=Cc1ccc([N+](=O)[O-])s1 | 1 | nt | nt | nt | nt
COc1ccc(N=Cc2nc(-c3ccccc3)oc2OC(C)=O)cc1 | 3 | 20* | -2 | -9 | 0
CCn1ncc(C=NNC(=O)c2cc(Cl)ccc2OC)c1C | 6 | nt | nt | nt | nt
COc1cc(C=NNC(=O)CN2CCCCC2)ccc1OCc1ccc(Br)cc1 | 3 | nt | nt | nt | nt
O=C(NCCC(F)(F)F)C1Cc2c(-c3ccc(Cl)cc3)ccnc2O1 (stereo not drawn) | nt | nt | nt | 27* | -1
CCc1ccc(C(=O)CN(C#N)c2nc(C)cc(C)n2)cc1 | 3 | 58* | -4 | 6 | 0
COc1ccc(-c2noc3c2-c2nc(C(C)C)sc2CC3)cc1 | 1 | 7 | -22 | 15 | 3
CN(C)c1ccc(C=NNC(=O)c2cccc(N3CCCC3=O)c2)cc1 | 2 | nt | nt | nt | nt
O=C(Cn1cc(C(F)(F)F)cc(Cl)c1=O)Nc1cc(S(=O)(=O)N2CCOCC2)ccc1Cl | -1 | -2 | -2 | 22* | 1
CN1C(=O)CC(N2CCC(c3nc4ccccc4s3)CC2)C1=O (stereo not drawn) | 4 | 19* | -3 | 9 | 7
Cc1cccc(NC(=O)c2cc(S(=O)(=O)c3ccccc3)ccc2Cl)c1 | 0 | -1 | -8 | 34* | 1
CCOC(=O)CSc1c(-c2cccs2)[nH]c2ccccc12 | 5 | 0 | -1 | 25* | 1
COc1ccc(C(=O)Oc2ccc(C=NO)cc2)cc1 | 0 | nt | nt | nt | nt
Cc1ccccc1NC(=O)c1ccc2c(c1)CCN2S(C)(=O)=O | -1 | nt | -2 | -1 | 0
COc1ccncc1-c1csc(C(O)c2ccccc2)n1 (stereo not drawn) | nt | nt | nt | 23* | -6
COc1ccc(OC)c(NC(=O)C2CC(=O)N(c3ccc(Br)cc3)C2)c1 (stereo not drawn) | 2 | -4 | 5 | 26* | 5
CCOC(=O)CC(=O)CSc1nnc2sc3ccccc3n12 | 4 | 41* | 0 | 8 | -12
Cn1cnnc1SCC(=O)Nc1nc(-c2ccccc2)cs1 | 1 | 2 | nt | 20* | -3
CC(=O)Nc1ccc(CNc2ncnc3ccc(-c4c(C)noc4C)cc23)cc1 | 1 | nt | 0 | 36* | 21
COCCn1c(SCC(=O)c2ccc(F)cc2)nnc1C(C)C | 2 | -4 | 0 | 24* | -18
COC(=O)C[C@H]1c2cc(C(F)(F)F)ccc2S(=O)(=O)N1C1CCCCC1 | 4 | -4 | -6 | 14 | 1
SMILES | UCH37 DUB inh | CTSL1 counter | DAGLB inh | NRP1-CendR mod | MT1-MMP act inh
O=C(c1cnn2ccccc12)N(Cc1ccco1)C1CCCC1 | 5 | 47* | -1 | -9 | -4
O=C1c2c(O)cccc2C(C2OC(CO)[C@@H](O)[C@H](O)[C@H]2O)c2cc(CO)cc(O)c21 (stereo partly drawn) | 4 | nt | 1 | 37* | 6
CC(=O)N1CCc2[nH]c3ccc(C)cc3c2C1 | nt | 51* | -2 | 19 | -4
Cc1ccc(C(=O)NCC(=O)OCC(=O)c2ccc3c(c2)NC(=O)CO3)cc1C | 5 | -23 | 2 | 8 | 1
COc1cc(C=NNC(=O)C(=O)NCC2CCCO2)ccc1OCC(=O)N1CCOCC1 (stereo not drawn) | 8 | nt | nt | nt | nt
COc1ccc(C(=O)NCC(=O)NN=Cc2ccc(C)o2)cc1OC | 4 | nt | nt | nt | nt
Cc1ccc(NC(=O)Nc2nnc([C@@H]3C[C@H](O)[C@@H](CO)O3)s2)cc1 | nt | nt | nt | -1 | 0
COC(=O)Cn1cc(C=NNC(=O)COc2cccc3cccnc23)c2ccccc21 | 4 | nt | nt | nt | nt
Cc1cc(C)cc(NC(=O)c2ccc(CSc3nnnn3C)cc2)c1 | 4 | 2 | 1 | 28* | -2
C/C(=N\N(c1ccccc1)c1ccccc1)c1ccc(O)cc1 | nt | 2 | 0 | 11 | 1
Cc1ccc(-n2nnnc2Sc2nc([N+](=O)[O-])nn2C)cc1C | 20* | 9 | 2 | 6 | -1
Cc1cc(F)ccc1S(=O)(=O)Nc1ccccc1C(=O)Nc1ncn[nH]1 | -292 | 2 | -1 | 19* | -1
Cc1ccc(CN2CCN(C(=O)CCN3C(=O)c4ccccc4C3=O)CC2)cc1 | 20* | 1 | 0 | -14 | 3
C(=NNc1nncn1N=Cc1ccco1)c1ccco1 | 12 | nt | nt | nt | nt
CCOc1cc(C=NNC(=O)Cn2nnc3ccccc32)ccc1O | 1 | nt | nt | nt | nt
Cc1cccc(NC(=S)N/N=C/c2ccc(Cl)c([N+](=O)[O-])c2)c1 | nt | 6 | 2 | 27* | 2
C#CCOCCOCCOCCNc1nc(N2CCN(C(=O)Cn3cc(CCCN=C(N)N)nn3)CC2)nc(N2CCN(C(=O)Cn3cc(CC(C)O)nn3)CC2)n1 (stereo not drawn) | 1 | nt | -2 | 25* | 2
CCc1cc(C(Cc2csc(C)n2)=NO)c(O)cc1O | 7 | nt | nt | nt | nt
COc1ccc(C(=O)NN=Cc2ccc3cccc(O)c3n2)cc1 | -3 | nt | nt | nt | nt
Cc1nc2c(OCCOc3ccccc3)cccn2c1N(C)C(=O)CCC1CCCC1 | nt | nt | nt | 22 | -5
O=C(COC(=O)CNC(=O)C1CCCCC1)Nc1ccc(Cl)cn1 | -1 | 29* | 2 | -11 | -2
CC(C)N=C1NN=C(c2ccc(F)cc2)CS1 | 10 | 17* | 1 | 3 | -2
CC1(C)CC(=O)/C(=C\c2cccc([N+](=O)[O-])c2)C(C)(C)N1 | 6 | 3 | 2 | 31* | -2
Cc1cc(C=NNc2ncnc(N)c2[N+](=O)[O-])c(C)n1-c1ccccc1 | 12 | nt | nt | nt | nt
Cc1ccc(OCC(=O)c2cc(C)c(C)cc2C)c([N+](=O)[O-])n1 | -5 | -1 | -4 | -14 | 3
Nc1nc2ccccc2cc1S(=O)(=O)c1ccccc1 | nt | -2 | -2 | -21 | 4
Cc1cc(C)n(CCc2nc(-c3cccs3)cs2)n1 | 1 | 1 | -9 | 31* | 2
O=c1c(/C=N/OCc2ccc(Cl)cc2Cl)c[nH]n1-c1cccc(Cl)n1 | nt | -5 | 8 | 7 | 1
O=C(CC(c1ccco1)C1CCCCC1=O)c1ccco1 (stereo not drawn) | 1 | 64* | 1 | -7 | -2
COc1ccc(C=N/N=C2/NC(=O)C(c3ccccc3)(c3ccccc3)S2)cc1 | 9 | nt | nt | nt | nt

High-throughput results from PubChem.
